In paper PMC5713684 (International Journal of Nanomedicine, 2017):
No end group written: not given here. *: point of attachment. Octanoyl = CCCCCCCC(=O)*

Tests used:
[1] = Ghrl-stability evaluation; format: physicochemical; settings: Ghrl 1 mg/mL, physiological pH, 4–60°C, up to 48 hours, HPLC/UV
In short: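 Ghrelin at 1 mg/mL was held at 4, 25, 37 and 60°C in water, PBS pH 7.4, HBSS pH 7.4 and pharmacopoeial buffers from pH 2 to 10.4 (PBS, acetate, phosphate, boric acid, borate). Samples were drawn at 0.5–6, 24 and 48 h. Remaining peptide was quantified by reversed-phase HPLC/UV on an ODS column at 37°C, using water/acetonitrile mobile phases with 0.1% TFA.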

[2] = Isothermal titration calorimetry of Ghrl with AL-free; format: binding; settings: ITC, AL-free 10 mg/mL injected into Ghrl 1 mg/mL, PBS pH 7.4, 26°C, mean of n=2
In short: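 Empty anionic liposomes (10 mg/mL in PBS pH 7.4) were injected stepwise into ghrelin (1 mg/mL in PBS) in the measuring cell. Each injection lasted 14.5 s, with 600 s spacing until steady state. Solutions were degassed beforehand, water served as reference and stirring was 300 rpm. A PBS-only blank was titrated. Heats were fitted to a cumulative model for K, ΔG, ΔH and TΔS. The titration was done twice and averaged.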

[3] = cited from earlier work
[4] = human plasma; cited from earlier work

## ghrelin (GSS(Octanoyl)FLSPEHQRVQQRKESKKPPAKLQPR; UniProt Q9UBU3 24-51, looked up) [Ghrl]
[1]
  Stability of Ghrl on prolonged heating: without any degradation
[2]
  Binding coefficient K: 0.875 mM⁻¹
[3]
  isoelectric point: 11.5
[4]
  plasmatic half-life t½: 9 to 13 min
